Laboratory results as given in ChEMBL document CHEMBL4842397, “Macrocyclization as a Source of Desired Polypharmacology. Discovery of Triple PI3K/mTOR/PIM Inhibitors” (ACS Med Chem Lett, 2021).

Experiments:
[1] = target: Serine/threonine-protein kinase pim-1 (Homo sapiens, UniProt P11309); test: Inhibition of human PIM1 using ARKRRRHPSGPPTA as substrate measured after 1.5 hrs by ADP hunter plus assay
[2] = target: Phosphatidylinositol 4,5-bisphosphate 3-kinase catalytic subunit alpha isoform (Homo sapiens, UniProt P42336); test: Inhibition of PI3Kalpha (unknown origin) by ADP-Glo assay
[3] = target: Serine/threonine-protein kinase mTOR (Homo sapiens, UniProt P42345); test: Inhibition of mTOR (unknown origin) by LanthaScreen assay
[4] = Oral bioavailability in BALB/c mouse at 10 mg/kg; type: ADME, organism-based; conditions: in vivo
Procedure, shortened: (§1)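 Preliminary single-dose pharmacokinetics in BALB-C mice, given I.V. or P.O. Units: AUC h.ng/mL, T1/2 h, Cl L/h/kg, Vd L/kg, Cmax ng/mL, Tmax h. Bioavailability is the absorbed fraction at the doses tested.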

[5] = Half life in BALB/c mouse at 1 mg/kg, iv; type: ADME, organism-based; conditions: in vivo; procedure, shortened: as §1
[6] = target: PI3-kinase p110-alpha/p85-alpha (Homo sapiens, UniProt P42336); test: Inhibition of human PI3K p110alpha/p85alpha by HTRF assay; type: protein-complex assay
Procedure, shortened: (§2)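 Ki from an HTRF assay on each PI3K isoform, reported in nM as the average of two independent experiments.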

[7] = target: Phosphatidylinositol 4,5-bisphosphate 3-kinase catalytic subunit gamma isoform (Homo sapiens, UniProt P48736); test: Inhibition of human PI3Kgamma by HTRF assay; procedure, shortened: as §2
[8] = target: Serine/threonine-protein kinase PIM (Homo sapiens, UniProt P11309+Q9P1W9+Q86V86); test: Inhibition of PIM in human MV4-11 cells assessed as BAD phosphorylation at Ser112 measured after over night incubation by lotting based cellular assay; type: cell-based
[9] = target: Serine/threonine-protein kinase pim-2 (Homo sapiens, UniProt Q9P1W9); test: Inhibition of PIM2 (unknown origin) using ARKRRRHPSGPPTA as peptide substrate by ADP Hunter Plus assay
[10] = Tmax in BALB/c mouse at 10 mg/kg, po; type: ADME, organism-based; conditions: in vivo; procedure, shortened: as §1
PI3K p110 beta/p85 alpha = PI3K p110 beta/p85 alpha (Homo sapiens, UniProt P42338); test: Inhibition of human PI3K p110beta/p85alpha by HTRF assay; type: protein-complex assay; procedure, shortened: as §2
[11] = Half life in BALB/c mouse at 10 mg/kg, po; type: ADME, organism-based; conditions: in vivo; procedure, shortened: as §1
[12] = AUClast in BALB/c mouse at 1 mg/kg, iv; type: ADME, organism-based; set-up: route intravenous, time 0 - last, dose 1 mg/kg; conditions: in vivo; procedure, shortened: as §1
[13] = Microsomal stability in human liver microsomes incubated for 30 mins by LC-MS/MS analysis; type: ADME, Microsome; conditions: read-out: Stabilty
[14] = target: Serine/threonine-protein kinase pim-3 (Homo sapiens, UniProt Q86V86); test: Inhibition of PIM3 (unknown origin) using ARKRRRHPSGPPTA as peptide substrate by ADP Hunter Plus assay
[15] = Microsomal stability in rat liver microsomes incubated for 30 mins by LC-MS/MS analysis; type: ADME, Microsome; conditions: read-out: Stabilty
Cytochrome P450 2C9 = Cytochrome P450 2C9 (Homo sapiens, UniProt P11712); test: Inhibition of CYP2C9 (unknown origin); type: ADME
[16] = Microsomal stability in mouse liver microsomes incubated for 30 mins by LC-MS/MS analysis; type: ADME, Microsome; conditions: read-out: Stabilty
PI3K/mTOR (Homo sapiens) = test: Inhibition of PI3K/mTOR in human MV4-11 cells assessed as Akt phosphorylation at Ser473 measured after over night incubation by lotting based cellular assay
[17] = Clearance in BALB/c mouse at 1 mg/kg, iv; type: ADME, organism-based; conditions: in vivo; procedure, shortened: as §1
[18] = Volume of distribution at steady state in BALB/c mouse at 1 mg/kg, iv; type: ADME, organism-based; conditions: in vivo; procedure, shortened: as §1
[19] = target: Voltage-gated inwardly rectifying potassium channel KCNH2 (Homo sapiens, UniProt Q12809); test: Inhibition of human ERG at < 30 uM
[20] = target: PI3-kinase p110-delta/p85-alpha (Homo sapiens, UniProt O00329); test: Inhibition of human PI3K p110delta/p85alpha by HTRF assay; type: protein-complex assay; procedure, shortened: as §2
[21] = AUClast in BALB/c mouse at 10 mg/kg, po; type: ADME, organism-based; set-up: time 0 - last, route oral, dose 10 mg/kg; conditions: in vivo; procedure, shortened: as §1

Chain of Serine/threonine-protein kinase pim-1 (P11309 whole entry, canonical isoform): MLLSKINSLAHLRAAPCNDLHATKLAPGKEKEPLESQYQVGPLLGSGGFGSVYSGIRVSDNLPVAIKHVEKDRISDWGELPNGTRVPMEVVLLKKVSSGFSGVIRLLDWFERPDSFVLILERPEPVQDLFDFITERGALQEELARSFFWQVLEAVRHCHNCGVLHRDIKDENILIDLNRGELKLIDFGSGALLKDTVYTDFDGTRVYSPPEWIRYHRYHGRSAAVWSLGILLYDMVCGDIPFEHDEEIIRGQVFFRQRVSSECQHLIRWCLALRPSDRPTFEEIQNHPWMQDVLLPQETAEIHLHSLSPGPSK
Chain of Phosphatidylinositol 4,5-bisphosphate 3-kinase catalytic subunit alpha isoform (P42336 whole entry, canonical isoform): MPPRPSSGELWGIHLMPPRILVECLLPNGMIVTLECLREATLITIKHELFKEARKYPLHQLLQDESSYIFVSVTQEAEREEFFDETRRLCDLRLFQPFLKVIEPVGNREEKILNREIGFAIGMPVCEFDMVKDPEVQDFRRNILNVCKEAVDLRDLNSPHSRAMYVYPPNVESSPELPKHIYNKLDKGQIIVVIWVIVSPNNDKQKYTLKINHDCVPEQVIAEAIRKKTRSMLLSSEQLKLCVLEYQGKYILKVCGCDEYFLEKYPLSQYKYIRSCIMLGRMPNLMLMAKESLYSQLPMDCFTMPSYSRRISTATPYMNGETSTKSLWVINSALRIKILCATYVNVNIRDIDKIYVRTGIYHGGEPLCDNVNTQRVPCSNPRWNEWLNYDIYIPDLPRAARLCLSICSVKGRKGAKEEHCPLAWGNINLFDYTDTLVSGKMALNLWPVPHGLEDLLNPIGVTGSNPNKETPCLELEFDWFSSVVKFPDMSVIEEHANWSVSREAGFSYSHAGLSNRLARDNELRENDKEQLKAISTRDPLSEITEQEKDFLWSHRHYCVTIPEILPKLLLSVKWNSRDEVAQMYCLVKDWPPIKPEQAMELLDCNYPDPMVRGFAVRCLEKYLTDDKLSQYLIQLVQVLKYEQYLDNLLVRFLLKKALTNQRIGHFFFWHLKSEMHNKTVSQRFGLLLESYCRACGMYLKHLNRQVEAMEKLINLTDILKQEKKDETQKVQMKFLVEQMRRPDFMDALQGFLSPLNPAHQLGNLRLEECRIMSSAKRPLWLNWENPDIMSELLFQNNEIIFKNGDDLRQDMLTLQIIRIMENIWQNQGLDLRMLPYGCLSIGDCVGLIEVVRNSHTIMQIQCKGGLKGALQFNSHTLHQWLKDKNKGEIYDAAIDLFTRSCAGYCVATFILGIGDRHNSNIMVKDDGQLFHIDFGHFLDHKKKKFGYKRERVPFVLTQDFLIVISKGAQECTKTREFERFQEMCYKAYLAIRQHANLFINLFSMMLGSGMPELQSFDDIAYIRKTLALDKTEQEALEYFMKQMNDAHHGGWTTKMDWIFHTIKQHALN
Chain of Serine/threonine-protein kinase pim-2 (Q9P1W9 whole entry): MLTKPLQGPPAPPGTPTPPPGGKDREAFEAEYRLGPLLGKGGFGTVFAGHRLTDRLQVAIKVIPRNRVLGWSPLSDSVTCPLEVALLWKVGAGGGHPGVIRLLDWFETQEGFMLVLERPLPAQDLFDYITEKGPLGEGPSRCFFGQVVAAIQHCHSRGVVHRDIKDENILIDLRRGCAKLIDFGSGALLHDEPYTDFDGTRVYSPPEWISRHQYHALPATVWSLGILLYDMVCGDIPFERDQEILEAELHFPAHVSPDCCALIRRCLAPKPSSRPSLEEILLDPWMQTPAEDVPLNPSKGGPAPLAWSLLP
Chain of Serine/threonine-protein kinase PIM (P11309 whole entry, looked up): as the sequence (P11309 whole entry, canonical isoform) above
Chain of Serine/threonine-protein kinase PIM (Q9P1W9 whole entry, looked up): as the sequence (Q9P1W9 whole entry) above
Chain of PI3K p110 beta/p85 alpha (P27986 whole entry): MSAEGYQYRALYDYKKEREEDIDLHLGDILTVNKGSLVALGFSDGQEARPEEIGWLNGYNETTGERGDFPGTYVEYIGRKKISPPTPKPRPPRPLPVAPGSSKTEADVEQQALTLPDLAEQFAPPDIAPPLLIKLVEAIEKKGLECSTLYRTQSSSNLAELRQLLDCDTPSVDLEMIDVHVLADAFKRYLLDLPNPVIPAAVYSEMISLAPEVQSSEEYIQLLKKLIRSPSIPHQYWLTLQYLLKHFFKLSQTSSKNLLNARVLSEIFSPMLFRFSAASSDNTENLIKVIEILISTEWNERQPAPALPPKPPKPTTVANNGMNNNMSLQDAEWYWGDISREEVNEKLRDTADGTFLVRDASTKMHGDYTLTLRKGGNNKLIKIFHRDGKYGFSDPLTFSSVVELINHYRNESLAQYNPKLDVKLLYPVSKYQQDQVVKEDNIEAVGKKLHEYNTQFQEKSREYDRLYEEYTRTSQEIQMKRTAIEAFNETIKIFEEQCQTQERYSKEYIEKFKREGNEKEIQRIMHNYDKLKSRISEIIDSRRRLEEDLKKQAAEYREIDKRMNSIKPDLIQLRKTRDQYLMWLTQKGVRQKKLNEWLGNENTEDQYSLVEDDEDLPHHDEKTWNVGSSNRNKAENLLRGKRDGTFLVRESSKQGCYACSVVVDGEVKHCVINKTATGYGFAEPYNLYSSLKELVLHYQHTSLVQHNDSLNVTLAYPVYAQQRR
Chain of PI3K p110 beta/p85 alpha (P42338 whole entry): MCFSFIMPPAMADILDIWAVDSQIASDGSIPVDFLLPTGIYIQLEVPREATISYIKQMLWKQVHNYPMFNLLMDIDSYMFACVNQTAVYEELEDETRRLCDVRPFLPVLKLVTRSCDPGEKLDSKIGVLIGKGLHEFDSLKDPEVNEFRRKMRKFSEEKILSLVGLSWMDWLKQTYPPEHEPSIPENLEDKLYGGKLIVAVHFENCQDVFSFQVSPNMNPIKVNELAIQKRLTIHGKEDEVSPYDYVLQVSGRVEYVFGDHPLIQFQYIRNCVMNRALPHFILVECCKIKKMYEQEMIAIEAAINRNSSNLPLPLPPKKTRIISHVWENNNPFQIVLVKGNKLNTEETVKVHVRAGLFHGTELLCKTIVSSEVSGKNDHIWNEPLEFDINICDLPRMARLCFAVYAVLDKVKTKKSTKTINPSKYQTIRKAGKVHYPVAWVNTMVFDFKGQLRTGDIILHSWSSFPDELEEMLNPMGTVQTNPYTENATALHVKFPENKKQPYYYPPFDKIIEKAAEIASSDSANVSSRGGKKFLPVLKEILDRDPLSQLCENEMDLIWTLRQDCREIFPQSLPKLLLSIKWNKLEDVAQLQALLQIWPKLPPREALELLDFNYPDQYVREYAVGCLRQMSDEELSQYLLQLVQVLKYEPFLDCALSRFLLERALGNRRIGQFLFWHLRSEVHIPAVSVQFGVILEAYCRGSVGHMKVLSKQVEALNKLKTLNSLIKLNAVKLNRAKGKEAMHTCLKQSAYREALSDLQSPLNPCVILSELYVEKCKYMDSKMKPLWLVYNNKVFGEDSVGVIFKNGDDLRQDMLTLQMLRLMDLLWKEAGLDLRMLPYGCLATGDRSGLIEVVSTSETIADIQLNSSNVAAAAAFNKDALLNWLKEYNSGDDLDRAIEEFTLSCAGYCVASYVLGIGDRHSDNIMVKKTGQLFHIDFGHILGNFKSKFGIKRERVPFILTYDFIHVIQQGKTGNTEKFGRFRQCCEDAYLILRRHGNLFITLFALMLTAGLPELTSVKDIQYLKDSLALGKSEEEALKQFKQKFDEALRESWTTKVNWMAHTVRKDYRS
Chain of PI3-kinase p110-alpha/p85-alpha (P27986 whole entry, canonical isoform): as the sequence (P27986 whole entry) above
Chain of PI3-kinase p110-alpha/p85-alpha (P42336 whole entry, canonical isoform): as the sequence (P42336 whole entry, canonical isoform) above
Chain of Cytochrome P450 2C9 (P11712 whole entry): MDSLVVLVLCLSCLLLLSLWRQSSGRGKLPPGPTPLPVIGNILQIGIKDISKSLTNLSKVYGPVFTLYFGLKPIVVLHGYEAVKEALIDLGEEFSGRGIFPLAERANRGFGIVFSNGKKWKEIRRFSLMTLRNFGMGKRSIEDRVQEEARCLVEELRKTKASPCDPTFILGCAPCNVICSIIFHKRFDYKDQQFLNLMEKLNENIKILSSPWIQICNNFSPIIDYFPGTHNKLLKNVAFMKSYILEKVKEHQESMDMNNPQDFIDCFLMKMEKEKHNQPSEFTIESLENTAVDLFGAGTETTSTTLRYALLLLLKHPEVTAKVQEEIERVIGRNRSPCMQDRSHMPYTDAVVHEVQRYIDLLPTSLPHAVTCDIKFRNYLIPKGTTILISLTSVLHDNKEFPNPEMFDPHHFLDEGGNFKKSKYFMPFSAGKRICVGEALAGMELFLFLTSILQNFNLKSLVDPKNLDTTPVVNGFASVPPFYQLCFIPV

COc1ccc2cc1C(=O)NCC1=CC=C(S1)c1ncnc3c1SC(=C3)c1cnc(OC)c(c1)NS2(=O)=O gave an IC50 [1] of 65.7 nM, an IC50 [2] of 6.91 nM and an IC50 [3] of 5570 nM.
For COc1ncc2cc1NS(=O)(=O)c1cccc(c1)C(=O)NCCn1cc(cn1)-c1ncnc3c1SC2=C3, the IC50 [1] was 254 nM, the IC50 [2] was 58.3 nM and the IC50 [3] was greater than 10000 nM.
COc1ncc2cc1NS(=O)(=O)c1cccc(c1)C(=O)NCC1=C(C)C=C(S1)c1ncnc3c1SC2=C3 showed an IC50 [1] of 43.8 nM, an IC50 [2] of 7.4 nM and an IC50 [3] greater than 10000 nM.
COc1ncc2cc1NS(=O)(=O)c1cccc(c1)C(=O)NCc1nc(cs1)-c1ncnc3c1SC2=C3 showed an IC50 [1] greater than 10000 nM, an IC50 [2] of 123 nM and an IC50 [3] greater than 10000 nM.
Molecule COc1ncc2cc1NS(=O)(=O)c1cccc(c1)C(=O)NCc1cc(ccn1)-c1ncnc3c1SC2=C3 has an IC50 [1] of 649 nM, an IC50 [2] of 50.2 nM and an IC50 [3] greater than 10000 nM.
Work on CNC(=O)c1cccc(S(=O)(=O)Nc2cc(-c3sc4c(-c5cccs5)ncnc4c3C)cnc2OC)c1 yielded an IC50 [1] greater than 10000 nM, an IC50 [2] of 6.72 nM and an IC50 [3] of 604 nM.
In the case of COc1ncc2cc1NS(=O)(=O)c1cccc(c1)C(=O)NCc1cccc(c1)-c1ncnc3c1SC2=C3, the IC50 [1] is reported as 279 nM, the IC50 [2] is reported as 16.8 nM and the IC50 [3] is reported as greater than 10000 nM.
In the case of COc1ncc2cc1NS(=O)(=O)c1cccc(c1)C(=O)NCc1cncc(c1)-c1ncnc3c1SC2=C3, the IC50 [1] is reported as 45.8 nM, the IC50 [2] is reported as 74.6 nM and the IC50 [3] is reported as greater than 10000 nM.
For COc1ncc(-c2sc3c(-c4cccs4)ncnc3c2C)cc1NS(=O)(=O)c1ccccc1, the IC50 [1] was greater than 10000 nM, the IC50 [2] was 36.2 nM and the IC50 [3] was greater than 1000 nM.
COc1ncc2cc1NS(=O)(=O)c1cccc(c1)C(=O)NC[C@@H]1CN(CCO1)c1ncnc3c1SC2=C3C showed an IC50 [1] of 39.1 nM, an IC50 [2] of 0.66 nM and an IC50 [3] of 2030 nM.
Molecule COc1ncc2cc1NS(=O)(=O)c1cccc(c1)C(=O)NCCn1cc(cn1)-c1ncnc3c1SC2=C3C has an IC50 [1] of 178 nM, an IC50 [2] of 0.43 nM and an IC50 [3] of 197 nM.
COc1ncc2cc1NS(=O)(=O)c1cccc(c1)C(=O)NCC1=CC=C(S1)c1ncnc3c1SC2=C3C showed a bioavailability [4] of 35.1%, a half-life [5] of 3.66 h and a Ki [6] of 0.25 nM. It also gave a Ki [7] of 0.44 nM, an EC50 [8] of 34 nM and an IC50 [9] of 13.3 nM. It also gave a Tmax [10] of 0.25 h, an IC50 [1] of 18.1 nM and a Ki (PI3K p110 beta/p85 alpha) of 0.37 nM. For the same molecule, the half-life [11] was 23.4 h, the AUC(0-t) [12] was 16600 ng·h/mL and the IC50 [2] was 0.23 nM. It also gave an IC50 [3] of 138 nM, a remaining at 0.5 h [13] greater than 98% and an IC50 [14] of 4.39 nM. The remaining at 0.5 h [15] was 87%, the IC50 (Cytochrome P450 2C9) was 4610 nM and the remaining at 0.5 h [16] was 90%. It also gave an EC50 (PI3K/mTOR (Homo sapiens)) of less than 1 nM, a clearance [17] of 1 mL/min/kg and a Vd [18] of 0.31 L/kg. For the same molecule, the “inhibition (INH)” value [19] was “Not Active”, the Ki [20] was 0.08 nM and the AUC(0-t) [21] was 58200 ng·h/mL.
